This is an account of results in article PMC7558257 (Acta Pharmaceutica Sinica. B, 2020).

Usually IC50 stands for the midpoint of a concentration-inhibition curve. A low value points to greater potency.

Experiment [1] has as its target Human dihydroorotate dehydrogenase (DHODH) (Homo sapiens, UniProt Q02127). Kind of experiment: In vitro DHODH enzyme inhibition assay. The format is biochemical. The settings on record: for inhibition at 10 µM: read-out: Inhibition (%) at 10 μmol/L; for potency loss relative to naphthyl compound 24: vs. 24.
Experiment [2] relates to collagen-induced arthritis (CIA) in Wistar rats. Description: Collagen-induced arthritis. Type of experiment: in vivo. Particulars: orally once a day for 28 days; methotrexate 0.3 mg/kg, 54 at 10 and 30 mg/kg. Put shortly: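 Adult male Wistar rats (130–150 g) were immunized with emulsified bovine type II collagen on Days 1 and 7. Dosing was oral, once daily for 28 days, with 0.5% CMC-Na vehicle. Arthritis was scored 0–4 daily, blinded. Body weight was taken every 3 days, plus hind-paw volume and terminal joint histopathology. Data are mean ± SEM.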

Molecules are shown by their SMILES. Where only a bound is given, the exact number is not on record here.

Chain of Human dihydroorotate dehydrogenase (DHODH) (Q02127 whole entry): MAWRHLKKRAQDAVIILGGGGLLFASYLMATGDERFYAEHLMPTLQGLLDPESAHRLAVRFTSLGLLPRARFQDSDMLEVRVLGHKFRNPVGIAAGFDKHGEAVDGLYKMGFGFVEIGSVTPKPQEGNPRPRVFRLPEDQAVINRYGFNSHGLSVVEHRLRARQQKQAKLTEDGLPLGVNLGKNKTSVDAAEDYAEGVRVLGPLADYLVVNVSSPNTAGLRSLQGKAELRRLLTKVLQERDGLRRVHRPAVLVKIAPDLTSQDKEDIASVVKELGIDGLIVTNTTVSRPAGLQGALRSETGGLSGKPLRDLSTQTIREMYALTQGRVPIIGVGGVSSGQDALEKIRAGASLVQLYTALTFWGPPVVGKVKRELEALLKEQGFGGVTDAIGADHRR

Turning to `C/C(=C\c1ccc2ccccc2c1)C(=O)Nc1ccncc1C(=O)O` [Compound 50, (E)-4-(2-Methyl-3-(naphthalen-2-yl)acrylamido)nicotinic acid], in experiment [1], the IC50 is 1691 ± 14 nM and the inhibition at 10 µM was 74.1%.
For `O=C(COc1ccc([N+](=O)[O-])cc1)Nc1ccccc1C(=O)O` [Compound 9, 2-(2-(4-Nitrophenoxy)acetamido)benzoic acid], the inhibition at 10 µM in experiment [1] came to 45.3%.
With `C/C(=C\c1ccc2ccccc2c1)C(=O)Nc1ccc(C)cc1C(=O)O` [Compound 46], in experiment [1], the IC50 amounted to 688 ± 6 nM and the inhibition at 10 µM was found to be 82.9%.
The corresponding values for `C/C(=C\c1cccc(Oc2ccccc2)c1)C(=O)Nc1ccccc1C(=O)O` [Compound 35] are 597 ± 6 nM and 89.5%.
In the same order, the values of `C/C(=C\c1ccc2ccccc2c1)C(=O)Nc1ccc(Cl)cc1C(=O)O` [Compound 44] are 623 ± 1 nM and 83%.
In the same order, the values of `C/C(=C\c1ccc2c(Cl)cccc2c1)C(=O)Nc1ccccc1C(=O)O` [Compound 27] are 256 ± 9 nM and 96.8%.
In the case of `C/C(=C\c1cc2ccccc2cn1)C(=O)Nc1ccccc1C(=O)O` [Compound 31], in experiment [1], the IC50 is 646 ± 9 nM, the inhibition at 10 µM stood at 87.4% and the “potency loss relative to naphthyl compound 24” value was 8 fold.
For `COC(=O)c1ccccc1NC(=O)/C(C)=C/c1ccc2ccccc2c1` [Compound 52, Methyl (E)-2-(2-methyl-3-(naphthalen-2-yl)acrylamido)benzoate], in experiment [1], the “DHODH inhibition, result in words” value was “completely inactive”; the half-inhibitory concentration (IC50) is above 10000 nM; the inhibition at 10 µM worked out at 29.6%.
Take `O=C(COc1ccccc1)Nc1ccccc1C(=O)O` [Compound 10]: the inhibition at 10 µM in experiment [1] was determined as 31.7%.
As to `O=C(Nc1ccccc1C(=O)O)/C(Cl)=C/c1ccc2ccccc2c1` [Compound 39], in experiment [1], inhibition was half-maximal at 61 ± 1 nM (IC50) and the inhibition at 10 µM turned out to be 88.6%.
`O=C(COc1ccc2ccccc2c1)Nc1ccccc1C(=O)O` [Compound 36]: in experiment [1], half-maximal inhibition (IC50) was put at 1870 ± 48 nM and the inhibition at 10 µM is 76.1%.
In the case of `C/C(=C\c1ccc(Cl)c(Cl)c1)C(=O)Nc1ccccc1C(=O)O` [Compound 19], in experiment [1], the IC50 was found to be 529 ± 24 nM and the inhibition at 10 µM was 91.7%.
On to `C/C(=C\c1ccc2ccccc2c1)C(=O)Nc1cc(F)ccc1C(=O)O` [Compound 43], for which, in experiment [1], the IC50 was above 10000 nM and the inhibition at 10 µM came out at 34.9%.
As to `C/C(=C\c1ccc(C(F)(F)F)nc1)C(=O)Nc1ccccc1C(=O)O` [Compound 13], in experiment [1], the IC50 was determined as 6110 ± 102 nM and the inhibition at 10 µM was 69.3%.
For `C/C(=C\c1ccc2ccccc2c1F)C(=O)Nc1ccc(F)cc1C(=O)O` [Compound 53], the inhibition at 10 µM in experiment [1] worked out at 98%.
For the compound `C/C(=C\c1ccc2ccccc2c1)C(=O)Nc1ccc(Br)cc1C(=O)O` [Compound 45], in experiment [1], 1820 ± 20 nM corresponded to half-maximal inhibition (IC50) and the inhibition at 10 µM is 80.8%.
As for `C/C(=C\c1ccccc1)C(=O)Nc1ccccc1C(=O)O` [Compound 11], in experiment [1], the inhibition at 10 µM came to 85.6%.
For `C/C(=C\c1ccc2c(c1)CCCC2)C(=O)Nc1ccccc1C(=O)O` [Compound 23], in experiment [1], 115 ± 1 nM corresponded to half-maximal inhibition (IC50) and the inhibition at 10 µM was determined as 85.2%.
In the same order, the values of `COc1ccc2cc(/C=C(\C)C(=O)Nc3ccccc3C(=O)O)ccc2c1` [Compound 25] are 129 ± 8 nM and 88.2%.
With `C/C(=C\c1ccc2cc(Br)ccc2c1)C(=O)Nc1ccccc1C(=O)O` [Compound 26], in experiment [1], the IC50 was 448 ± 8 nM and the inhibition at 10 µM stood at 85.4%.
Consider `CN(Cc1cnc2nc(N)nc(N)c2n1)c1ccc(C(=O)N[C@@H](CCC(=O)O)C(=O)O)cc1` [methotrexate, reference compound], for which the “volumes of paws in CIA rats compared to model rats” value in experiment [2] is “significantly decreased”.
For `C/C(=C\c1ccc2ccccc2c1F)C(=O)Nc1ccccc1C(=O)O` [Compound 28], in experiment [1], the IC50 worked out at 57 ± 2 nM and the inhibition at 10 µM was 89.3%.
The corresponding values for `C/C(=C\c1ccc(Oc2ccccc2)cc1)C(=O)Nc1ccccc1C(=O)O` [Compound 34] are 630 ± 14 nM and 90.4%.
On to `CC/C(=C\c1ccc2ccccc2c1)C(=O)Nc1ccccc1C(=O)O` [Compound 41], for which, in experiment [1], half-maximal inhibition (IC50) required 606 ± 31 nM and the inhibition at 10 µM was determined as 82.8%.
Regarding `C/C(=C\c1ccc(Cl)c(C(F)(F)F)c1)C(=O)Nc1ccccc1C(=O)O` [Compound 18], in experiment [1], the IC50 stood at 894 ± 63 nM and the inhibition at 10 µM was determined as 84.6%.
On to `C/C(=C\c1ccc2ccccc2c1)C(=O)Nc1ccc(C(F)(F)F)cc1C(=O)O` [Compound 48], for which, in experiment [1], the IC50 was 874 ± 5 nM and the inhibition at 10 µM was determined as 87.4%.
In the case of `C/C(=C\c1ccc(-c2ccccc2)cc1)C(=O)Nc1ccccc1C(=O)O` [Compound 33], in experiment [1], the IC50 stood at 626 ± 13 nM and the inhibition at 10 µM came out at 89.8%.
The corresponding values for `C/C(=C\c1ccc2ccccc2c1Cl)C(=O)Nc1ccccc1C(=O)O` [Compound 29] are 78 ± 3 nM and 96.4%.
For the compound `C/C(=C\c1ccc(C(F)(F)F)cc1)C(=O)Nc1ccccc1C(=O)O` [Compound 12], in experiment [1], it took 1040 ± 40 nM to reach half-maximal inhibition (IC50) and the inhibition at 10 µM was found to be 82.3%.
As to `C/C(=C\c1ccc2ccccc2c1)C(=O)Nc1ccc(F)cc1C(=O)O` [Compound 42], the “improvement in potency for inhibition of DHODH vs. 24” value in experiment [1] (42 vs. 24) worked out at 1 fold. Moreover, in experiment [1], the inhibition at 10 µM worked out at 90%.
For the compound `O=C(Nc1ccccc1C(=O)O)/C(Br)=C/c1ccc2ccccc2c1` [Compound 40], in experiment [1], the IC50 stood at 85 ± 4 nM and the inhibition at 10 µM amounted to 88.6%.
The corresponding values for `O=C(/C=C/c1ccc2ccccc2c1)Nc1ccccc1C(=O)O` [Compound 38] are 712 ± 12 nM and 87.5%.
As to `C/C(=C\c1cc(Cl)cc(Cl)c1)C(=O)Nc1ccccc1C(=O)O` [Compound 21], in experiment [1], the IC50 came to 724 ± 28 nM and the inhibition at 10 µM was determined as 89.4%.
In the same order, the values of `C/C(=C\c1ccc(C)c(Cl)c1)C(=O)Nc1ccccc1C(=O)O` [Compound 17] are 384 ± 16 nM and 91%.
The corresponding values for `CC(C)(Oc1ccc2ccccc2c1)C(=O)Nc1ccccc1C(=O)O` [Compound 37, 2-(2-Methyl-2-(naphthalen-2-yloxy)propanamido)benzoic acid] are above 10000 nM and 20.3%.
The corresponding values for `COc1ccc(NC(=O)/C(C)=C/c2ccc3ccccc3c2)c(C(=O)O)c1` [Compound 47] are above 10000 nM and 48.2%.
On to `C/C(=C\c1ccc2c(c1)CCC2)C(=O)Nc1ccccc1C(=O)O` [Compound 22], for which, in experiment [1], the concentration for half-maximal inhibition (IC50) worked out at 252 ± 17 nM and the inhibition at 10 µM is 86.9%.
For the compound `COc1ccc(/C=C(\C)C(=O)Nc2ccccc2C(=O)O)cc1OC` [Compound 20], in experiment [1], the IC50 amounted to 612 ± 11 nM and the inhibition at 10 µM turned out to be 91.5%.
On to `C/C(=C\c1ccc2ccccc2c1)C(=O)Nc1sccc1C(=O)O` [Compound 49], for which, in experiment [1], the IC50 was 2130 ± 110 nM and the inhibition at 10 µM came to 79.3%.
As to `C/C(=C\c1ccc(C)c(C)c1)C(=O)Nc1ccccc1C(=O)O` [Compound 16], in experiment [1], the IC50 was determined as 394 ± 4 nM and the inhibition at 10 µM turned out to be 92.9%.
Turning to `C/C(=C\c1ccc2ccccc2c1)C(=O)Nc1ccccc1C(N)=O` [Compound 51], in experiment [1], half-maximal inhibition (IC50) was put at 5350 ± 172 nM and the inhibition at 10 µM turned out to be 66.9%.
The corresponding values for `C/C(=C\c1ccc(C(C)(C)C)cc1)C(=O)Nc1ccccc1C(=O)O` [Compound 15] are 836 ± 21 nM and 86.6%.
On to `C/C(=C\c1cc2ccccc2n1C)C(=O)Nc1ccccc1C(=O)O` [Compound 32, (E)-2-(2-Methyl-3-(1-methyl-1H-indol-2-yl)acrylamido)benzoic acid], for which, in experiment [1], the IC50 was determined as 317 ± 8 nM, the inhibition at 10 µM amounted to 84.3% and the “potency loss relative to naphthyl compound 24” value amounted to 4 fold.
Regarding `C/C(=C\c1ccc2ccccc2c1)C(=O)Nc1ccccc1C(=O)O` [Compound 24], in experiment [1], 75 ± 2 nM corresponded to half-maximal inhibition (IC50) and the inhibition at 10 µM is 93.9%.
On to `COc1ccc(/C=C(\C)C(=O)Nc2ccccc2C(=O)O)cc1` [Compound 14], for which, in experiment [1], the IC50 came to 561 ± 14 nM and the inhibition at 10 µM came to 88.7%.
Regarding `C/C(=C\c1ccc2ccccc2c1Br)C(=O)Nc1ccc(F)cc1C(=O)O` [Compound 55], the inhibition at 10 µM in experiment [1] stood at 98.6%.
Regarding `C/C(=C\c1ccc2ccccc2c1Br)C(=O)Nc1ccccc1C(=O)O` [Compound 30], in experiment [1], 58 ± 1 nM corresponded to half-maximal inhibition (IC50) and the inhibition at 10 µM is 90.2%.
